Data on eleven compounds can be found in ChEMBL document CHEMBL1148681, “Synthesis and evaluation of (2-phenethyl-2H-1,2,3-triazol-4-yl)(phenyl)methanones as Kv1.5 channel blockers for the treatment of atrial fibrillation” (Bioorg Med Chem Lett, 2006).

Series [1] deals with T1, Potassium voltage-gated channel subfamily A member 5 (Homo sapiens, UniProt P22460). The series can be described thus: Blockade of Kv1.5 channel expressed in LTK cells at 1 uM by patch clamp method. The series is classed as functional, cell-based. In short, it runs like this: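 Whole-cell patch clamp on Ltk- cells overexpressing Kv1.5, cultured 24–72 h and induced with dexamethasone for 24 h. Pipette solution was KCl/K2ATP/K4BAPTA/MgCl2/Hepes at pH 7.2; bath was NaCl/KCl/CaCl2/MgCl2/Hepes/glucose at pH 7.4. Cells were held at −70 mV and stepped to +60 mV for 1 s at 0.2 Hz. Current at pulse end was compared to control at 1 uM inhibitor.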
T1 sequence (P22460 whole entry): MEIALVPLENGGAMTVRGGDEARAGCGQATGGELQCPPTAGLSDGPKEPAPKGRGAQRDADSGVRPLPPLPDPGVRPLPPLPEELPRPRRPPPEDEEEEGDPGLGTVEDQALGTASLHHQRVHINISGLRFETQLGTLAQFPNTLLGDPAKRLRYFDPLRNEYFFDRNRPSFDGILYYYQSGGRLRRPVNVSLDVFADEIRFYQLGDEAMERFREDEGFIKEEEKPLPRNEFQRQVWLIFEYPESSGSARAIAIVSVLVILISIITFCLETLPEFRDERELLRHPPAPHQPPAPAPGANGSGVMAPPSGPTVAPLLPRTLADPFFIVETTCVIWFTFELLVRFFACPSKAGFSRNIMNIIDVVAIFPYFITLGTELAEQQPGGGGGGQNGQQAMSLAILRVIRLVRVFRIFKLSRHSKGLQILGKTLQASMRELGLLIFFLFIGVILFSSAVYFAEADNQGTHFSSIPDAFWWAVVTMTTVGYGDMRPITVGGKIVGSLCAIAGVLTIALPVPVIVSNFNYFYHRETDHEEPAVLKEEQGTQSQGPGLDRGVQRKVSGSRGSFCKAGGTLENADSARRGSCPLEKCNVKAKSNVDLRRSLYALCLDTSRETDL
(In general: In patch-clamp work, channel activity is measured electrically.)

Series [2] has as its target T1, Potassium voltage-gated channel subfamily A member 5. As to the kind of experiment: Blockade of Kv1.5 channel expressed in LTK cells by patch clamp method. The series is classed as functional, cell-based. A digest of the protocol:
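Dexamethasone-induced (24 h) Ltk- cells expressing Kv1.5 were recorded by series-resistance-compensated whole-cell patch clamp, with 1 s steps from −70 to +60 mV at 0.2 Hz (pH 7.2 pipette, pH 7.4 bath). After control currents stabilized, inhibitor was perfused at rising concentrations, each to maximal block. IC50 was obtained by nonlinear regression.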

For series [3], the target named is Voltage-gated inwardly rectifying potassium channel KCNH2 (Homo sapiens, UniProt Q12809). The series can be described thus: Inhibition of hERG. The series is classed as toxicity. (In general: hERG is a cardiac potassium channel; its block is linked to QT prolongation.)
Sequence of Voltage-gated inwardly rectifying potassium channel KCNH2 (Q12809 whole entry): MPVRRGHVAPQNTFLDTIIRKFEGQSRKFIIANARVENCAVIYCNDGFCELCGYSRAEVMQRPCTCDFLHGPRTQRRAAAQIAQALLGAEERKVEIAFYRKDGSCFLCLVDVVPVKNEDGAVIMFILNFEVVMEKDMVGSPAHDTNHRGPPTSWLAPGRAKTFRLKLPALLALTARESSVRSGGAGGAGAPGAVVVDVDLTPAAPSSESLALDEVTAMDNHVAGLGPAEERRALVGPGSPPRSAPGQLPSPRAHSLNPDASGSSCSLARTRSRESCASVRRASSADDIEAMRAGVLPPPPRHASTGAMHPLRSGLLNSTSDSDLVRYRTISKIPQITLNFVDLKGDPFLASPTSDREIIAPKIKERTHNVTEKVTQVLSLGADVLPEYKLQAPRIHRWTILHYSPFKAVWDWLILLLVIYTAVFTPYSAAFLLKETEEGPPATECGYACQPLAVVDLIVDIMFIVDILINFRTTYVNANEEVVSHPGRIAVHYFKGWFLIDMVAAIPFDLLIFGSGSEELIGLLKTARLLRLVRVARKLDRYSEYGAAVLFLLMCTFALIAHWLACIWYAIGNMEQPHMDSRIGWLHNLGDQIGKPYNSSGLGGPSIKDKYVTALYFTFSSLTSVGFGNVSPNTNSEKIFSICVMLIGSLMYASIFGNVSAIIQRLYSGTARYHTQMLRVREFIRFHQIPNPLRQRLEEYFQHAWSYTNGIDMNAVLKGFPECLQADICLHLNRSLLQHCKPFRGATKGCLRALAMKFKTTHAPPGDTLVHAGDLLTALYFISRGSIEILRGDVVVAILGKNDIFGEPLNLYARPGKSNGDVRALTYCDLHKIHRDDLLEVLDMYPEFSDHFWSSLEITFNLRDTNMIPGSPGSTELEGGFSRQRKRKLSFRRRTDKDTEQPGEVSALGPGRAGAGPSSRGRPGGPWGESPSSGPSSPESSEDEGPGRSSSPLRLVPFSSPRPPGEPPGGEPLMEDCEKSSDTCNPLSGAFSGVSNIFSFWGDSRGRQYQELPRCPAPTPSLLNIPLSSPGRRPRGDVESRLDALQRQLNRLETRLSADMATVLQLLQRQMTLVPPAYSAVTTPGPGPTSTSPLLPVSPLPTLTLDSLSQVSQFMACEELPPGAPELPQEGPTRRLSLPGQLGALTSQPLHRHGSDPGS
The target in series [4] is Potassium voltage-gated channel subfamily A member 3 (Homo sapiens) (UniProt P22001). As to the kind of experiment: Inhibition of Kv1.3 channel.
Sequence of Potassium voltage-gated channel subfamily A member 3 (Homo sapiens) (P22001 whole entry): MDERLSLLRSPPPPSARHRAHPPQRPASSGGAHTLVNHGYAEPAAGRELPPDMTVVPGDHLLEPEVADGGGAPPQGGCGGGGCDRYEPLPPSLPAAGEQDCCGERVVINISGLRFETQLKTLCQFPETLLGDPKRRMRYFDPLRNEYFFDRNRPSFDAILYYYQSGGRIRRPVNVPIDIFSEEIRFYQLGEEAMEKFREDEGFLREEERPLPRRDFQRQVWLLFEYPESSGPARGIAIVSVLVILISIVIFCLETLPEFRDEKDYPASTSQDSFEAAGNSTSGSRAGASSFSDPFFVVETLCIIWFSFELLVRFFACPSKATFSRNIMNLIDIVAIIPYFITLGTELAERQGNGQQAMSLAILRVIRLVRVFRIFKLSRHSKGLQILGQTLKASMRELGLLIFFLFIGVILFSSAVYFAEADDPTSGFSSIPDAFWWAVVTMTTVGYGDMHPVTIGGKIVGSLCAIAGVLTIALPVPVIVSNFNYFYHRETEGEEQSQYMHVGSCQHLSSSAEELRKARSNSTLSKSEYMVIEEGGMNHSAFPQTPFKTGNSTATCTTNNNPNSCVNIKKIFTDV
Series [5] concerns the target Voltage-gated L-type calcium channel (Homo sapiens, UniProt Q13936+Q13698+Q01668+O60840). As to the kind of experiment: Inhibition of L type calcium channel. It is filed as protein assay.
Series [6] deals with Sus scrofa. As to the kind of experiment: Increase in atrial effective refractory period in pig at 30 mg/kg after 15 mins. It is filed as functional, Cardiac atrium.
Series [7] concerns Sus scrofa. The series can be described thus: Effect on ventricular effective refractory period in pig at 30 mg/kg after 15 mins. It is filed as functional, organism-based. On the set-up: dose 30 mg/kg. To be noted: Cardiac ventricle.

Calls of active or inactive are those of the source. No cut-off for these calls is given here.

With `CCc1ccc(C(=O)c2cnn(CCc3ccc(OC)cc3)n2)cc1`, in series [1], the Activity was determined as 86%. The same measure, in the same setting: the result for `COc1ccc(CCn2ncc(C(=O)c3ccc(N(C)C)cc3OC)n2)cc1` reads 0%. Take `COc1ccc(CCn2cc(C(=O)c3ccc(C)c(C)c3)nn2)cc1`: the result in series [2] was inactive. With `COc1ccc(CCn2ncc(C(=O)c3ccccc3Cl)n2)cc1`, the Activity in series [1] came out at 22%. The same measure, in the same setting: as for `COc1ccc(CCn2ncc(C(=O)c3ccc(Cl)cc3)n2)cc1`, the figure is 85%; as for `COc1ccc(CCn2ncc(C(=O)c3ccc(Cl)c(Cl)c3)n2)cc1`, 88%; as for `COc1ccc(CCn2ncc(C(=O)c3ccc(OC)cc3)n2)cc1`, 84%. On the same count and under the same terms, as for `COc1ccc(CCn2ncc(C(=O)c3ccc(C(C)C)cc3)n2)cc1`, the figure is 97%. A word on the IC50: it is the concentration at which inhibition is half-maximal. Low values mean higher potency, high ones lower potency. Take `COc1ccc(CCn2ncc(C(=O)c3ccc(C)c(C)c3)n2)cc1`: half-maximal inhibition in series [2] (IC50) required 294 nM. In addition, the Activity in series [1] is 90%; in series [3], more than 50 µM; in series [4] it was 10.1 µM; in series [5], 26 µM; in the series on Sus scrofa [6] it was 12%. Also, the result in the series with Sus scrofa [7] was inactive. In series [1], `COc1ccc(CCn2ncc(C(=O)c3ccc(N(C)C)cc3)n2)cc1` gave an Activity of 99%. `COc1ccc(CCN2C(=O)CSC2c2ccc(C)c(C)c2)cc1` (configuration not stated) came in with a half-maximal inhibitory concentration (IC50) in series [2] of 137 nM.
